Laboratory results: ChEMBL document CHEMBL5653613 (Mol Cancer Ther, 2013)
The source made the active and inactive calls. No cut-off for these calls is given here.

Columns and labels:
T47D [1] = test: Induction of cell cycle arrest at telophase in human T47D cells at 5 umol/L preincubated for 24 hrs followed by extensive compound washout and subsequent culturing in compound-free media measured upto 120 mins by immunofluorescence staining based analysis; type: functional; settings: dose 5.0 µmol/L
In short: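 T-47D cells were treated at 37°C with 5 µmol/L for 24 h, washed extensively, then cultured in DMEM with 10% FBS for 30, 60 and 120 min. α- and γ-tubulin were detected by immunofluorescence with DAPI, imaged at 400×. The control was a 24 h preincubation with 5 µmol/L RO-3306. One of 2 experiments.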

ZR-75-1 [2] = test: Induction of polyploidy in human ZR-75-1 cells at 1 umol/L incubated for 72 hrs by microscopic analysis relative to control; type: functional; settings: dose 1 µmol/L, at 1 µM
In short: (§1)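 Cells stained with Hema-3 and photographed under a light microscope with CCD camera. Polyploid cells scored as percent of the population.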

T47D [3] = test: Inhibition of cell proliferation of human T47D cells with RON-/- at 5 umol/L incubated for 72 hrs followed by media replacement without compound measured upto 10 days by microscopic analysis; type: functional, cell-based; settings: dose 5.0 µmol/L
T47D [4] = test: Induction of polyploidy in human T47D cells assessed as cells with 2N chromosome contents at 5 uM incubated for 48 hrs by PI staining based flow cytometry (reference value: 48); type: functional
ZR-75-1 [5] = test: Induction of polyploidy in human ZR-75-1 cells assessed as cells with 2N chromosome contents at 5 uM incubated for 48 hrs by PI staining based flow cytometry (reference value: 48); type: functional
ZR-75-1 [6] = test: Induction of polyploidy in human ZR-75-1 cells assessed as cells with 4N chromosome contents at 5 uM incubated for 24 hrs by PI staining based flow cytometry (reference value: 35); type: functional
MCF7 [7] = test: Cytotoxicity against human MCF7 cells at 1 to 2.5 umol/L incubated for 72 hrs by MTS assay; type: functional, cell-based; settings: dose 1-2.5 µmol/L
ZR-75-1 [8] = test: Induction of polyploidy in human ZR-75-1 cells at 5 uM incubated for 72 hrs by microscopic analysis; type: functional, cell-based; in short: as §1
ZR-75-1 [9] = test: Downregulation of histone H3 expression in human ZR-75-1 cells at 5 umol/L incubated upto 72 hrs by Western blot analysis; type: functional, cell-based; settings: dose 5.0 µmol/L
In short: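 Cells were treated with 5 µmol/L for 0, 24, 48 and 72 h. Lysates were immunoblotted for AURK-B, phospho-Ser10 histone H3 and total histone H3, with β-actin reprobe as the loading control. Detection by enhanced chemiluminescence.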

T47D [10] = test: Induction of polyploidy in human T47D cell at 5 umol/L by microscopic analysis; type: functional, cell-based; settings: dose 5.0 µmol/L, time 72.0 hrs, TDE = time-dependent effect
MCF7 [11] = test: Induction of apoptosis in human MCF7 cells assessed as viable cells at 5 umol/L incubated for 3 days by Annexin V/PI staining based flow cytometry (reference value: 98.1 %); type: functional; settings: MCF7, 72 h, dose 5 µmol/L, time 3 day, read-out: Activity
MCF7 [12] = test: Induction of apoptosis in human MCF7 cells assessed as late cells at 5 umol/L incubated for 3 days by Annexin V/PI staining based flow cytometry (reference value: 1.4 %); type: functional; settings: dose 5 µmol/L; time 3 day; at 5 µM
[13] = Effect on bleomycin resistance in human T47D cells with compound-induced polyploidy assessed as change in bleomycin-induced cytotoxicity by measuring increase in bleomycin IC50 at 5 umol/L preincubated for 72 hrs followed by compound washout and subsequent bleomycin treatment for 72 hrs by MTS assay; type: functional, cell-based

CCOc1ccn(-c2ccc(F)cc2)c(=O)c1C(=O)Nc1ccc(Oc2ccnc(N)c2Cl)c(F)c1 [BMS-777607]
Activity (T47D [1]): Active
Activity (ZR-75-1 [2]): 11%
inhibition (T47D [3]): inactive
Activity (T47D [4]): 7.4
Activity (ZR-75-1 [5]): 4.5
Activity (ZR-75-1 [6]): 45.5
Activity (MCF7 [7]): inactive
Activity (ZR-75-1 [8]): Active
Activity (ZR-75-1 [9]): inactive
Activity (T47D [10]): Tde
viability at 5 µM (MCF7 [11]): 97.3%
Activity (MCF7 [12]): 2%
IC50 [13]: 2.72 µM
